The target in experiment [1] is Inosine-5'-monophosphate dehydrogenase 1 (Homo sapiens, UniProt P20839). Nature of the experiment: Inhibition of human IMPDH1. As to conditions: read-out: Ki(app). In outline: (§1)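 Run in duplicate with IMPDH1 at 150 nM or IMPDH2 at 50 nM, across a range of inhibitor concentrations. Buffer: 50 mM Tris pH 8.0, 100 mM KCl, 1 mM DTT, with 100 µM IMP and 100 µM NAD, at 25 °C. NADH formation followed at 340 nm. IC50 from a variable-slope sigmoidal fit of steady-state velocities; apparent Ki from the Morrison equation.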

For experiment [2], the system named is K562. Nature of the experiment: Antiproliferative activity against human K562 cells after 72 hrs by MTS assay. It counts as functional, cell-based. The note with it: K562, 72 h. On the technique in general: Tetrazolium dyes change colour on reduction, which living cells bring about.
Experiment [3] has as its target Inosine-5'-monophosphate dehydrogenase 2 (Homo sapiens, UniProt P12268). Nature of the experiment: Inhibition of human IMPDH2. The note with it: read-out: Ki(app). In outline:
as §1

The nature of experiment [4]: Inhibition of nuclear extract HDAC. In outline:
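HDAC nuclear extract tested with a commercial HDAC activity/inhibitor screening kit per its protocol. Inhibitors were dissolved in DMSO or methanol. IC50 from a variable-slope sigmoidal fit of end-point fractional fluorescence. Autofluorescence corrected using a compound concentration curve run under background-well conditions.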

In general, IC50 refers to the point on the concentration scale where inhibition reaches its midpoint. A higher IC50 goes with weaker potency.

Where only a bound is given, the exact number is not on record here.

Sequence of Inosine-5'-monophosphate dehydrogenase 1 (P20839 whole entry): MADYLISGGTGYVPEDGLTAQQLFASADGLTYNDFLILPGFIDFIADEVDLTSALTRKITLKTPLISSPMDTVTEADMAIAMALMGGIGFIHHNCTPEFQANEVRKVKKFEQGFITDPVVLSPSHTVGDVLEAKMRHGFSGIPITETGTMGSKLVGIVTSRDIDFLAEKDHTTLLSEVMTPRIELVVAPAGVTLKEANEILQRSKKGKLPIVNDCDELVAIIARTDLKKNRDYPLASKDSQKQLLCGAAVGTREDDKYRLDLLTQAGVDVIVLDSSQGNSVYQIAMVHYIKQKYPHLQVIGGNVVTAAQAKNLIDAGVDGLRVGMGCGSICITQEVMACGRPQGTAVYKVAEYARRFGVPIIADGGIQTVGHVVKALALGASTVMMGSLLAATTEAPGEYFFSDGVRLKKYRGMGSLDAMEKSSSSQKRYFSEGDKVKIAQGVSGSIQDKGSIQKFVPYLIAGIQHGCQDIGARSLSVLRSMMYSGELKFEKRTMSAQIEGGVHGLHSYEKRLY

On to `COc1cc(NC(=O)C(=O)NCc2ccc(/C=C/C(=O)NO)cc2)ccc1-c1cnco1`, for which the Ki stood at 17 µM in experiment [1] and 1.4 µM in experiment [3]. Moreover, the figures for the half-maximal inhibitory concentration (IC50) in experiment [2] and in experiment [4] were 5.3 µM and 0.23 µM, respectively.
For `COc1cc(NC(=O)NCc2ccc(/C=C/C(=O)NO)cc2)ccc1C#N`, the Ki in experiment [1] was over 100 µM; in experiment [3] it was 11 µM. The compound further came in with an IC50 in experiment [4] of 0.036 µM.
With `COc1cc(NC(=O)Nc2cccc(/C=C/C(=O)NO)c2)ccc1C#N`, the Ki in experiment [1] is 8.2 µM; in experiment [3], 1.2 µM. Moreover, the IC50 was determined as 38 µM in experiment [2] and 3.4 µM in experiment [4].
In the case of `COc1cc(NC(=O)Nc2ccc(/C=C/C(=O)NO)cc2)ccc1C#N`, the Ki is 1.2 µM in experiment [1] and 0.23 µM in experiment [3]. Moreover, the values for the IC50 in experiment [2] and in experiment [4] were 4 µM and 0.63 µM, respectively.
Taken in the same sequence, the figures for `COc1cc(NC(=O)C(=O)Nc2cccc(/C=C/C(=O)NO)c2)ccc1-c1cnco1` were 0.46 µM, 0.2 µM, 28 µM and 1.8 µM.
In the case of `COc1cc(NC(=O)Nc2ccc(/C=C/C(=O)NO)cc2)ccc1-c1cnco1`, the figures for the Ki in experiment [1] and in experiment [3] were 0.3 µM and 0.25 µM, respectively. For the same compound, the results for the half-maximal inhibitory concentration (IC50) in experiment [2] and in experiment [4] were 4.9 µM and 0.55 µM, respectively.
Consider `COc1cc(NC(=O)NCc2cccc(/C=C/C(=O)NO)c2)ccc1C#N`, for which the Ki in experiment [1] came out at 44 µM; in experiment [3], 2.6 µM. Besides, the half-inhibitory concentration (IC50) in experiment [2] is 28 µM; in experiment [4] it was 0.64 µM.
On to `COc1cc(NC(=O)C(=O)NCc2cccc(/C=C/C(=O)NO)c2)ccc1-c1cnco1`, for which the Ki amounted to 4.4 µM in experiment [1] and 1.5 µM in experiment [3]. Also, the IC50 in experiment [2] was over 100 µM; in experiment [4], 0.89 µM.
Taken in the same sequence, the figures for `COc1cc(NC(=O)NCc2cccc(/C=C/C(=O)NO)c2)ccc1-c1cnco1` were 2.3 µM, 0.34 µM, 18 µM and 0.83 µM.
Taken in the same sequence, the figures for `COc1cc(NC(=O)C(=O)Nc2ccc(/C=C/C(=O)NO)cc2)ccc1-c1cnco1` were 7.1 µM, 1.8 µM, 72 µM and 17 µM.
Taken in the same sequence, the figures for `COc1cc(NC(=O)Nc2cccc(/C=C/C(=O)NO)c2)ccc1-c1cnco1` were 0.58 µM, 0.12 µM, over 100 µM and 3 µM.
Consider `COc1cc(NC(=O)NCc2ccc(/C=C/C(=O)NO)cc2)ccc1-c1cnco1`, for which the Ki in experiment [1] is 7.8 µM; in experiment [3], 1.2 µM. For the same compound, the 50% inhibitory concentration (IC50) in experiment [2] amounted to 3.5 µM; in experiment [4] it was 0.026 µM.

The record behind these values is ChEMBL document CHEMBL1212872, “Dual inhibitors of inosine monophosphate dehydrogenase and histone deacetylase based on a cinnamic hydroxamic acid core structure” (Bioorg Med Chem, 2010).
